# Screens deposited in PubChem BioAssay by several laboratories.
# TRPML3 ag – agonists of human TRPML3 channel. actives 0.29% (n = 220,000). AID 1448. Q8TDD5. activation, % at 3 µM. HEK293 TRPML3-YFP, Fluo-8 calcium fluorescence; 100% = the carbachol control signal;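 active means activation above its plate's cutoff, the mean activation of the plate's test wells plus 3 SD, cut at about 12% in these data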
# Target sequence (Q8TDD5 whole entry, looked up): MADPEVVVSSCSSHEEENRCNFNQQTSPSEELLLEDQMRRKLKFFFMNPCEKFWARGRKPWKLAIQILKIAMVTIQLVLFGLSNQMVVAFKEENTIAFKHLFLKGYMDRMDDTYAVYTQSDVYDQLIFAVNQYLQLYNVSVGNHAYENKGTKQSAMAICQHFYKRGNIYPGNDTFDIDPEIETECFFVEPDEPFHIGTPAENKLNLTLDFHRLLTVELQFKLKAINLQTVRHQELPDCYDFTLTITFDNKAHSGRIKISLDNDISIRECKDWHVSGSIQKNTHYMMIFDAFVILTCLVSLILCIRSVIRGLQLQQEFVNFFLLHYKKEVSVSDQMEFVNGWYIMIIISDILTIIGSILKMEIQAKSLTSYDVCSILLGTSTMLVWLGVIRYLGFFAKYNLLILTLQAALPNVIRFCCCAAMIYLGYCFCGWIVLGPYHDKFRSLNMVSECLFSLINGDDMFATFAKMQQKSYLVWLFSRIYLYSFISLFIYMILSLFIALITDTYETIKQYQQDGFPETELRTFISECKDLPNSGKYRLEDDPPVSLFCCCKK
#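 system = HEK293 cells stably carrying human TRPML3-YFP | doses = one concentration, 3 µM nominal, 0.3% DMSO | timing = dye loading 1 h 37 °C then 30 min ambient, 125 s read | detection = Fluo-8 calcium dye fluorescence, ex 470-495, em 515-575 nm | benchmarks = high control carbachol 87 µM, low control DMSO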
# GPR7 antag – antagonists of human GPR7 (neuropeptides B/W receptor 1). P48145. GPR7-expressing cells, fluorescence antagonist assay. inhibition, % at 4.4 µM. actives 1.1% (n = 290,000). AID 1861; in the data active means inhibition above about 16%, passing the limit was not always enough;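 further: cells stimulated with the agonist NPW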
# TAAR1 agonist – human TAAR1 agonism | Q96RJ0 | CHO RD-HGA16 TAAR1, Fluo-8 calcium fluorescence; vehicle wells 0%, saturating PEA agonist 100% | activation, % at 3 µM | actives 0.99% (n = 360,000) | AID 624467;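 active means activation above the mean activation of all test compounds in the run plus 3 SD, cut at about 38% in these data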
#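 Test system: RD-HGA16 (CHO) cells co-expressing Gα16 and hTAAR1 | Doses: Single dose, 3 µM | Schedule: 17-24 h seeding, 75 min 37 °C dye, 30 min RT | Evaluation: % activation from peak over basal fluorescence ratio, DMSO-to-PEA scaled | Technique: Kinetic Fluo-8 calcium fluorescence | Benchmarks: Low control DMSO, high control PEA (EC100)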
# TAAR1 antag – antagonists of human TAAR1; Q96RJ0; CHO RD-HGA16 TAAR1, Fluo-8 calcium fluorescence, antagonist; inhibition, % at 3 µM; actives 1.5% (n = 360,000); AID 624466;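 active means inhibition above a per-plate cutoff, the mean inhibition of test compounds on that plate plus 3 SD, cut at about 49% in these data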
#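 Assay system: RD-HGA16 CHO cells with stable hTAAR1 and Gα16 / Reagent: EC80 β-phenethylamine stimulus / Doses: 3 µM, single point / Timing: dye loading 75 min at 37 °C, then 30 min room temperature / Measured by: Fluo-8 intracellular calcium dye fluorescence, real-time kinetic reads / Controls: vehicle wells and EC80 agonist wells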
# LANA-H2B inh – blocks KSHV LANA binding to histone H2A/H2B; Q9QR71; cell-free LANA-H2A/H2B peptide, fluorescence polarization; inhibition, % (no concentration beside the values); actives 0.6% (n = 320,000); AID 2629; in the data active means inhibition mostly above about 10%, no sharp cut-off; inactive means mostly below about 6.7%
# zfTRPN1 agonist – activates the zebrafish TRPN1 channel; activation, % at 3 µM; actives 0.18% (n = 220,000); HEK293 zebrafish TRPN1-YFP, Fluo-8 calcium fluorescence; 100% = response to 87 µM carbachol;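 active means activation above its plate's cutoff, the mean activation of test wells on that plate plus 3 SD, cut at about 19% in these data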
#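 Material – zebrafish TRPN1-YFP in HEK293 cells · Doses – 3 µM single point · Schedule – dye 1 h 37 °C plus 30 min RT · Signal – Fluo-8 calcium fluorescence, excitation 470-495 nm, emission 515-575 nm · Read-out – % activation versus carbachol response · Control set – carbachol high, DMSO low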
# TAAR1 ag conf – confirmation of human TAAR1 agonists; actives 82% (n = 2,400); CHO RD-HGA16 TAAR1, Fluo-8 calcium fluorescence; scaled: DMSO 0%, maximal phenethylamine 100%; shares compounds with TAAR1 agonist; activation, % at 3 µM; AID 651783;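 active means activation above a cutoff set at the run's mean compound activation plus 3 SD, cut at about 39% in these data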
# Ga16 nonsel ag – counter-screen for TAAR1 agonists: nonselective agonists in parental cells; shares compounds with TAAR1 agonist; CHO-Ga16 parental, Fluo-8 calcium fluorescence; normalized to maximal ATP response, DMSO zero; activation, % at 3 µM; actives 50% (n = 2,400);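 active means activation above the run cutoff, the mean activation over all tested wells plus 3 SD, cut at about 12% in these data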
# TAAR1 desensitize – counter-screen for human TAAR1 agonists: agonists that desensitize TAAR1; AID 651951; actives 46% (n = 2,400); CHO RD-HGA16 hTAAR1, Fluo-8 calcium, beta-PEA response inhibition; shares compounds with TAAR1 agonist; inhibition, % at 3 µM;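 active means inhibition above the run cutoff, the mean inhibition of all test compounds plus 3 SD, cut at about 49% in these data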;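 further: beta-PEA stimulus applied at its EC80; loss of beta-PEA calcium signal after compound pretreatment read as receptor desensitization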
# Ga16 antag count – nonselective Ga16 antagonist in TAAR1 agonist counter-screen; shares compounds with TAAR1 agonist; CHO-Ga16 ATP-induced calcium, Fluo-8 fluorescence; inhibition, % at 3 µM; actives 39% (n = 2,400); AID 651952;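 active means inhibition above the plate's mean compound inhibition plus 3 SD, computed per plate, cut at about 22% in these data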
# Numbers stand for hits; – = inactive; · = not tested or not shown. Hits are enriched below; roughly 3.4% of the tested compounds scored in any of these assays.
SMILES,TRPML3 ag,GPR7 antag,TAAR1 agonist,TAAR1 antag,LANA-H2B inh,zfTRPN1 agonist,TAAR1 ag conf,Ga16 nonsel ag,TAAR1 desensitize,Ga16 antag count
O=C(NCCc1cccs1)c1ccc(Cl)cc1,–,–,79,–,–,–,84,–,76,–
NC(Cc1ccc(C(F)(F)F)cc1)c1csc(Nc2nncc3ccccc23)n1 (centres undefined),·,·,54.6,–,·,·,140.5,57.8,105.8,69.1
Cc1ccc(NC(=O)c2ccc(S(=O)(=O)N(C)c3ccccc3)cc2)cc1S(=O)(=O)N1CCOCC1,·,·,–,–,·,·,·,·,·,·
Cc1cccc(C)c1NC(=O)c1csc(COCCO)n1,·,·,–,–,·,·,·,·,·,·
O=C(NCCc1cccs1)c1ccc(CS(=O)Cc2ccc(Cl)cc2)o1 (centres undefined),·,–,56,–,–,·,62,–,–,–
COc1ccc(CC(N)c2csc(Nc3ccc(C(=O)c4ccccc4)cc3)n2)cc1 (centres undefined),·,·,51.1,–,·,·,39.3,27.1,–,38.3
COC(=O)[C@]12CCCCC=C1N(Cc1ccccc1)C(=O)[C@H](CC(=O)NCCc1ccccc1OC)C2,·,·,70,57,·,·,91,–,77,–
CC(C)(C)S(=O)(=O)N1C[C@@H]2CC(=O)C(CCO)=C2[C@H]1CCO,·,·,–,–,·,·,·,·,·,·
O=C(COC(=O)c1c2c(nc3ccccc13)CCCCC2)c1ccc(Cl)s1,–,–,–,–,·,–,·,·,·,·
COc1cccc(NC(=O)C2CCN(S(=O)(=O)c3ccc4c(c3)C(C)(C)C(=O)N4C)CC2)c1,·,–,–,–,–,·,·,·,·,·
Cc1ccc(-c2noc(CCC(=O)Nc3ccc4c(c3)OCO4)n2)cc1,–,–,83.0,80.1,–,–,–,–,–,23.7
CCOC(=O)c1ccc2c(c1)n(CC)c(/C=C/N(C)c1ccccc1)[n+]2CC,–,–,–,–,–,–,·,·,·,·
C=CCCC1CN(Cc2ccc(OC)cc2)S(=O)(=O)c2c(cccc2N2CCCC2)O1 (centres undefined),·,·,–,–,·,·,·,·,·,·
Cc1ccc2cc(CN(Cc3nnnn3C3CCCCC3)CC3CCCO3)c(=O)[nH]c2c1 (centres undefined),–,–,–,–,–,–,·,·,·,·
Cc1cccc(C)c1OCc1cc(C(=O)NC2CCC2)no1,·,–,–,–,–,·,·,·,·,·
O=C(Nc1ccc2c(c1)C(=O)N(c1ccccc1)C2=O)c1cccs1,–,–,57.2,–,–,–,46.2,25.2,–,–
CN1\C(=C/C=C/C=C/C=[N+](C)C)C(C)(C)c2ccccc21,–,–,714.7,109.4,·,–,80.8,109.5,69.1,75.0
O=C(CNS(=O)(=O)c1ccccc1F)NNC(=O)c1ccc(Br)cc1,·,·,–,–,·,·,·,·,·,·
COC(=O)CC#C[C@H](C)[C@@H](NS(=O)(=O)c1ccc(C)cc1)C1CCCCC1,·,·,–,–,·,·,·,·,·,·
Cc1ccc(OCC(=O)NNC(=S)NC(=O)C2CCCCC2)c(C)c1,·,–,·,·,–,·,·,·,·,·
CC(NC(=O)c1ccc(Cl)cc1Cl)C(c1ccccc1)N1CCOCC1 (centres undefined),–,–,–,–,–,–,·,·,·,·
COc1ccc(C(c2nnnn2CCc2ccccc2)N2CCN(C3CCCC3)CC2)cc1OC (centres undefined),–,–,51,–,–,–,78,–,–,–
CCC(C)[C@H]1CNC(=S)N1CCc1cccc2ccccc12 (some centres undefined),·,·,–,–,–,·,·,·,·,·
